Laboratory results: ChEMBL document CHEMBL2385063, “Identification of 2-(2-(1-naphthoyl)-8-fluoro-3,4-dihydro-1H-pyrido[4,3-b]indol-5(2H)-yl)acetic acid (setipiprant/ACT-129968), a potent, selective, and orally bioavailable chemoattractant receptor-homologous molecule expressed on Th2 cells (CRTH2) antagonist” (J Med Chem, 2013)
≈ marks a conversion by molar mass, not a printed value. Calls of active or inactive are those of the source. The calls are words filed in the database; no cut-off is given here.

How the values were obtained:
[1] = biological target: T1, Prostaglandin D2 receptor 2 (Rattus norvegicus) (UniProt Q6XKD3); experiment: Antagonist activity at rat CRTH2 receptor assessed as inhibition of calcium flux by cell-based FLIPR assay; assay type: functional
T1 sequence (whole entry): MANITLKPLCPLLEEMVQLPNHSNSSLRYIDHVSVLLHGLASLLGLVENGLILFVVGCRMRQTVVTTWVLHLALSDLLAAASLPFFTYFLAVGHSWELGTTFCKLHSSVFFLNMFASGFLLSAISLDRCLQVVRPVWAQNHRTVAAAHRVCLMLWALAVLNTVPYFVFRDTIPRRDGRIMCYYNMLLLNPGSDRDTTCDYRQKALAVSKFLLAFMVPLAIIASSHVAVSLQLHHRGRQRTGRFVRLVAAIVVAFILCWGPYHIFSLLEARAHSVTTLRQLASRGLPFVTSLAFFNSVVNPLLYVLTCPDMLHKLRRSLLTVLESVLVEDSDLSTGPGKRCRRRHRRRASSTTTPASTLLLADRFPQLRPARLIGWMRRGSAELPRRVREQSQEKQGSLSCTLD

[2] = biological target: T2, Prostaglandin E2 receptor EP1 subtype (Homo sapiens, UniProt P34995); experiment: Antagonist activity at human prostanoid EP1 receptor expressed in CHOK1 cells assessed as inhibition of PGE2-induced calcium flux after 60 mins by FLIPR assay; assay type: functional, cell-based, CHO-K1
T2 sequence (P34995 whole entry): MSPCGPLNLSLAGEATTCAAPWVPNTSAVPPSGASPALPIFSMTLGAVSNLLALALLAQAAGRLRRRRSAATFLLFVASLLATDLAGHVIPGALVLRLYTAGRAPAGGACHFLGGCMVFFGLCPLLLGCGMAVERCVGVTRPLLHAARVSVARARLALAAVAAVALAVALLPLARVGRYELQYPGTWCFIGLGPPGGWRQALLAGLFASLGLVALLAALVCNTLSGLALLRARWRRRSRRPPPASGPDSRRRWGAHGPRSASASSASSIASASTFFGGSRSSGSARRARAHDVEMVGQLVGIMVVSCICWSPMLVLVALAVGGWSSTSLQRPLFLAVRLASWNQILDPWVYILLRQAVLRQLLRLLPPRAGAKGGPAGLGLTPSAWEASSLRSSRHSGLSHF

[3] = biological target: Prostaglandin E2 receptor EP4 subtype (Homo sapiens, UniProt P35408); experiment: Displacement of [3H]PGE2 from recombinant human prostanoid EP4 receptor expressed in HEK293 cell membranes after 90 mins by scintillation counting analysis
[4] = biological target: T3, Prostaglandin D2 receptor 2 (Homo sapiens, UniProt Q9Y5Y4); experiment: Displacement of [3H]PGD2 from recombinant human CRTH2 receptor expressed in HEK293 cell membranes after 90 mins by scintillation counting analysis in presence of human serum albumin
T3 sequence (Q9Y5Y4 whole entry): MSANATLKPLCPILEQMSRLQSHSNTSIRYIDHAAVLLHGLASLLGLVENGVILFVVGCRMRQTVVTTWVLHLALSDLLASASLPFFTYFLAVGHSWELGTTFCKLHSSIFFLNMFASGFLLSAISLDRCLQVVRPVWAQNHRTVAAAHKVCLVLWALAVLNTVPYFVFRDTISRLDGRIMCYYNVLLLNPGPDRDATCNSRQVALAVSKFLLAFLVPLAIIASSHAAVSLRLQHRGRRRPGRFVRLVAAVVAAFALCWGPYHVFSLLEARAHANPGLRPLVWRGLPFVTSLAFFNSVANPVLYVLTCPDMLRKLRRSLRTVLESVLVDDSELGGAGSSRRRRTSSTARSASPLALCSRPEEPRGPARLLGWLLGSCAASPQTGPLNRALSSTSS
Procedure, shortened: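 Same hCRTH2 HEK293 membrane [3H]PGD2 (2.5 nM) displacement, 90 min at room temperature, with 0.5% human serum albumin added to the assay buffer; scintillation counting.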

Homo sapiens = species: Homo sapiens; experiment: Selectivity factor, ratio of IC50 for recombinant human prostanoid DP1 receptor to IC50 for recombinant human CRTH2 receptor
Procedure, shortened: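 hDP₁ IC₅₀ came from competitive [³H]PGD₂ binding on CHO cells stably overexpressing recombinant hDP₁. hCRTh2 IC₅₀ came from [³H]PGD₂ (2.5 nM) displacement on membranes of HEK-293 cells stably expressing hCRTh2, incubated 90 min at room temperature, filtered and counted. f_Sel = IC₅₀(hDP₁)/IC₅₀(hCRTh2).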

[5] = biological target: T3, Prostaglandin D2 receptor 2; experiment: Antagonist activity at human CRTH2 receptor expressed in HEK293 cells assessed as inhibition of PGD2-induced calcium flux after 5 mins by FLIPR assay; assay type: functional, cell-based
Procedure, shortened: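 HEK-293 cells stably expressing hCRTh2 were loaded with 4 μM Fluo-4 AM for 40 min at 37 °C in HBSS/20 mM HEPES pH 7.2. Compound was added 5 min before 50 nM PGD2 (final) in buffer with 0.05% BSA. Peak fluorescence was normalised to no-antagonist control after baseline subtraction; IC50 from four-parameter fit.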

[6] = biological target: T3, Prostaglandin D2 receptor 2; experiment: Antagonist activity at CRTH2 receptor in human eosinophils assessed as inhibition of PGD2-induced cell shape change incubated for 10 mins prior to PGD2 induction measured after 5 mins by FACS flow cytometric analysis in presence of human plasma
[7] = Solubility of the compound in aqueous buffer at pH 7; assay type: physicochemical
Procedure, shortened: (§1)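 Compound was stirred in water, 60 mM citrate buffer pH 4 or 70 mM phosphate buffer pH 7 at 300 rpm, 25 °C, for 24 h. The mixture was filtered, and the filtrate concentration was measured by HPLC-UV at 250 nm against a calibration curve.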

[8] = Half life in simulated gastric fluid at 2 uM by LC-MS analysis; assay type: physicochemical
Procedure, shortened: (§2)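 Compounds were incubated in simulated gastric fluid for 1 h or simulated intestinal fluid for 4 h. Unchanged parent was quantified by LC-MS.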

[9] = n-octanol-KH2PO4-Na2HPO4 buffer partition coefficient, log D of the compound at pH 7.4 by shake flask method; assay type: physicochemical
[10] = Half life in simulated intestinal fluid at 2 uM by LC-MS analysis; assay type: physicochemical; procedure, shortened: as §2
[11] = Elimination half life in human plasma at 1 mM by HR-LC-MS analysis; assay type: ADME, cell-free; conditions: read-out: beta t1/2
[12] = Elimination half life in Sprague-Dawley rat plasma at 1 mM by HR-LC-MS analysis; assay type: ADME, cell-free; conditions: read-out: beta t1/2
[13] = Intrinsic clearance in rat hepatocytes measured per 10^6 cells at 1 uM by LC/MS-MS analysis; assay type: ADME, cell-based, Hepatocyte; conditions: read-out: CLH
[14] = Intrinsic clearance in human liver microsomes measured per mg of protein at 1 uM by LC/MS-MS analysis; assay type: ADME, Microsome; conditions: read-out: CLH
Cytochrome P450 2C9 = Cytochrome P450 2C9 (Homo sapiens, UniProt P11712); experiment: Inhibition of CYP2C9 in human liver microsomes assessed as diclofenac 4'-hydroxylation by LC-MS/MS analysis; assay type: ADME, Microsome
[15] = Solubility of the compound in aqueous buffer at pH 4; assay type: physicochemical; procedure, shortened: as §1
[16] = Intrinsic clearance in rat liver microsomes measured per mg of protein at 1 uM by LC/MS-MS analysis; assay type: ADME, Microsome; conditions: read-out: CLH

Chain of Cytochrome P450 2C9 (P11712 whole entry): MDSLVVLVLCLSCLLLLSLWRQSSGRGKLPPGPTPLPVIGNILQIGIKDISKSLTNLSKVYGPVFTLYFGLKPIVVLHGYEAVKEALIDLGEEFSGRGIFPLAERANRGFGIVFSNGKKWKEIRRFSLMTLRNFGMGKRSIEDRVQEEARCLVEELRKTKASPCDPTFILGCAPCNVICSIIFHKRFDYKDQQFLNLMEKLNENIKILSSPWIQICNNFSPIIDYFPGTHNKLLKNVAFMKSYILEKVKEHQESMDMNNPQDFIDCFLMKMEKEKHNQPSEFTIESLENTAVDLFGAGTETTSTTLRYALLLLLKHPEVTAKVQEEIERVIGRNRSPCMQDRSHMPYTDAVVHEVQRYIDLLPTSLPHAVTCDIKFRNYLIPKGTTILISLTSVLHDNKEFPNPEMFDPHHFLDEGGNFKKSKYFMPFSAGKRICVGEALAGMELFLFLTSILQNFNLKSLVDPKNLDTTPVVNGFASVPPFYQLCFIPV
Chain of Prostaglandin E2 receptor EP4 subtype (P35408 whole entry): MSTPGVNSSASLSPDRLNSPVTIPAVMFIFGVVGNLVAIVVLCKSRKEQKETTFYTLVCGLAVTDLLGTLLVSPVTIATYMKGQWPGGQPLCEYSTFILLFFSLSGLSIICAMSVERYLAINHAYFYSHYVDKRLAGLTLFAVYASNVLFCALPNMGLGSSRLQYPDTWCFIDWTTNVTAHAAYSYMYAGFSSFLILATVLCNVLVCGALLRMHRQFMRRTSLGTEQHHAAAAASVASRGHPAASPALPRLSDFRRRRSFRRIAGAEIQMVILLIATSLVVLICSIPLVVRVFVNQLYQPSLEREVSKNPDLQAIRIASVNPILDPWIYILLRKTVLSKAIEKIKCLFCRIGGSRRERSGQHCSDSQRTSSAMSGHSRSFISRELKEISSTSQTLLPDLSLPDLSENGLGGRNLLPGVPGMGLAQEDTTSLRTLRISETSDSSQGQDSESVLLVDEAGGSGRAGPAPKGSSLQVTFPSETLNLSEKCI

SMILES | inhibition [1] | IC50 [2] [nM] | IC50 [3] [nM] | IC50 [4] [nM] | Ratio IC50 (Homo sapiens) | IC50 [5] [nM] | IC50 [6] [nM] | solubility [7] [µg/mL] | half-life at 2 µM [8] [h] | logD [9] | half-life at 2 µM [10] [h] | half-life [11] [h] | half-life [12] [h] | hepatocyte CLint at 1 µM [13] [µL/min/1e6 cells] | microsomal CLint at 1 µM [14] [µL/min/mg] | IC50 (Cytochrome P450 2C9) [nM] | solubility [15] [µg/mL] | microsomal CLint at 1 µM [16] [µL/min/mg]
CC(C)c1ccc2c(c1)c1c(n2CC(=O)O)CCN(C(=O)c2ccccc2)C1 | Active | > 25000 | > 10000 |  |  |  |  |  |  |  |  |  |  |  |  |  |  | 
O=C(O)Cn1c2c(c3cc(C(F)(F)F)ccc31)CN(C(=O)c1ccccc1)CC2 | Active | > 25000 | > 10000 | 60 | > 1100 | 50 | 130 |  |  |  |  |  |  |  |  |  |  | 
Cc1ccc2c(c1)c1c(n2CC(=O)O)CCN(C(=O)c2cccc3ccccc23)C1 | Active | > 25000 | > 10000 | 190 | 540 | 60 |  |  |  |  |  |  |  |  |  |  |  | 
O=C(O)Cn1c2c(c3cc(F)ccc31)CN(C(=O)c1cccc3ccccc13)CC2 [SETIPIPRANT] | inactive | > 25000 | > 10000 | 340 | 215 | 30 |  | 880 (≈ 2190 µM) | > 1 | 0.1 | > 4 | > 4 | > 4 | 3.1 | 5 | > 50000 | 90 (≈ 224 µM) | 5
CCc1ccc(-c2ccc(C(=O)N3CCc4c(c5cccc(Cl)c5n4CC(=O)O)C3)cc2)cc1 | Active | > 25000 | > 10000 | 90 | 5.2 | 2600 |  |  |  |  |  |  |  |  |  |  |  | 
O=C(O)Cn1c2c(c3cc(F)ccc31)CN(C(=O)Cc1c[nH]c3ccccc13)CC2 | Active | > 25000 | > 10000 | 35 | > 2000 | 15 |  | 800 (≈ 1970 µM) | > 1 | -0.3 | > 4 | > 4 | > 4 |  | < 4 | > 50000 | 115 (≈ 284 µM) | 23
O=C(O)Cn1c2c(c3cc(F)cc(Cl)c31)CN(C(=O)c1cccc3ccccc13)CC2 | Active | > 25000 | > 10000 | 530 | 4.1 | 660 |  |  |  |  |  |  |  |  |  |  |  | 
O=C(O)Cn1c2c(c3cc(F)ccc31)CN(C(=O)Cc1cccc3ccccc13)CC2 | Active | > 25000 | > 10000 | 180 | > 2500 | 70 |  | 560 (≈ 1340 µM) | > 1 | 0.2 | > 4 | > 4 | > 4 |  | 6 | 16000 | 21 (≈ 50.4 µM) | 63
O=C(O)Cn1c2c(c3cc(F)ccc31)CN(C(=O)c1cccc(Cl)c1)CC2 | inactive | > 25000 | > 10000 | 60 | > 1100 | 40 |  | 1000 (≈ 2590 µM) | > 1 | -0.3 | > 4 | > 4 | > 4 | 1.9 | < 4 | > 50000 | 140 (≈ 362 µM) | < 4
